What is called MIC is the least concentration at which growth counts as inhibited. The low end stands for greater potency, the high end for weaker potency. The term IC50 denotes the midpoint of a concentration-inhibition curve. By solubility is commonly meant the dissolved amount per volume that the medium holds. Low readings indicate little dissolved substance, high ones much dissolved substance. A word on the EC50: it is the concentration that produces a half-maximal response. What is called inhibition is the change of the read-out against control, counted positive when it falls.

Molecules are shown by their SMILES. Values after ≈ are worked out from the molar mass of the structure shown.

Data set [1] has as its system Staphylococcus aureus. The experiment in a line: Antibacterial activity against Staphylococcus aureus JC9213 by CLSI based broth dilution assay. It is filed as functional. For orientation: In broth dilution the organism is exposed to a series of concentrations in liquid medium.
Data set [2] in a line: Inhibition of protein synthesis in mitochondria (unknown origin) assessed as [35S]methionine incorporation incubated for 15 to 120 mins by paper disk assay. Further details: species or system Homo sapiens.
Data set [3] has as its system Staphylococcus aureus. The experiment in a line: Antibacterial activity against methicillin-resistant Staphylococcus aureus ATCC 43300 measured after 18 hrs by broth microdilution method. It is filed as functional. The settings on record: ATCC 43300, 18 h. The method in brief: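 S. aureus ATCC 43300 grown overnight in cation-adjusted Mueller Hinton broth at 37 °C, diluted 40-fold and regrown 1.5-3 h to mid-log. Inoculum 5×10^5 CFU/mL added to 8-point 1:2 serial dilutions from a top final concentration of 32 μg/mL or 20 μM, DMSO ≤0.5%, in duplicate. Incubated 18 h at 37 °C without shaking.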

Data set [4] relates to Staphylococcus aureus. The experiment in a line: Antibacterial activity against methicillin-sensitive Staphylococcus aureus ATCC 8235-4 measured after 16 hrs by broth microdilution method. Type of data set: functional. Particulars: ATCC 8235-4, 16 h. A digest of the protocol: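 Overnight culture diluted 1:200 into plates, sealed, shaken at 150 RPM at 37 °C for 16 h, then OD600 read. MIC defined as the concentration giving at least 90% growth inhibition relative to DMSO-treated wells; μM converted to μg/mL and rounded to nearest integer.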

Data set [5] is described as follows: Aqueous solubility of compound. Particulars: buffer. Type of data set: physicochemical.
Data set [6] can be described thus: Stability in gastric pH assessed as compound remaining after 24 hrs relative to control. It is filed as physicochemical.
The test system of data set [7] is HepG2. The experiment in a line: Cytotoxicity against human HepG2 cells assessed as reduction in cell viability by CellTiter-Glo assay. It is filed as cell-based. On the technique in general: ATP-based viability assays read luminescence as a measure of living cells.
Data set [8] deals with T1, Cytochrome P450 1A2 (Homo sapiens, UniProt P05177).
T1 sequence (P05177 whole entry): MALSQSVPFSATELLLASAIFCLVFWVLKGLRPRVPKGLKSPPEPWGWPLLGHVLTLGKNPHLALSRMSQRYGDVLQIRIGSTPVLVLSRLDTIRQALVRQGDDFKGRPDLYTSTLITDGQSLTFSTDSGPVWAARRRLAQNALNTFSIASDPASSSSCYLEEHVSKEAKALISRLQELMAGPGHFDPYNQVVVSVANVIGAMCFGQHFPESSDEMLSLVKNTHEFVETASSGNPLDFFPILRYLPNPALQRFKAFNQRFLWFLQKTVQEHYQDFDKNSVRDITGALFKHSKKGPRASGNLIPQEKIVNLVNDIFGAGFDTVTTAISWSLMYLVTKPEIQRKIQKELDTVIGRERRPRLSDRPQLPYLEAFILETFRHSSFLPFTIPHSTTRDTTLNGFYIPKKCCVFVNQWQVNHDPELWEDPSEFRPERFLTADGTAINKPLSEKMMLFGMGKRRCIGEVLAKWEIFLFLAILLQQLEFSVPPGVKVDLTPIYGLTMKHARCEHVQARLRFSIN
The experiment in a line: Inhibition of CYP1A2 (unknown origin). Type of data set: ADME.

Data set [9] deals with Cytochrome P450 2C9 (Homo sapiens, UniProt P11712). The experiment in a line: Inhibition of CYP2C9 (unknown origin). Type of data set: ADME.
Data set [10] has as its target Cytochrome P450 2C19 (Homo sapiens, UniProt P33261). The experiment in a line: Inhibition of CYP2C19 (unknown origin). It is filed as ADME.
In data set [11] the target is Cytochrome P450 2D6 (Homo sapiens, UniProt P10635). The experiment in a line: Inhibition of CYP2D6 (unknown origin). Type of data set: ADME.
In data set [12] the target is Cytochrome P450 3A4 (Homo sapiens, UniProt P08684). The experiment in a line: Inhibition of CYP3A4 (unknown origin). Type of data set: ADME.
Data set [13] is described as follows: Half life in mouse hepatocytes.
In data set [14] the test system is Staphylococcus aureus. The experiment in a line: Antibacterial activity against methicillin-resistant Staphylococcus aureus ATCC 43300 at 6 ug/ml measured after 18 hrs by broth microdilution method relative to control. It is filed as functional. The settings on record: ATCC 43300, 18 h.
In data set [15] the test system is Staphylococcus aureus. The experiment in a line: Antibacterial activity against methicillin-sensitive Staphylococcus aureus ATCC 8235-4 at 6 ug/ml measured after 16 hrs by broth microdilution method relative to control. It is filed as functional. Particulars: ATCC 8235-4, 16 h. A digest of the protocol: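 Overnight S. aureus 8235-4 culture diluted 1:200 into LB broth containing compound at 4–22 μM in 2 μM steps. Plates sealed and shaken at 150 rpm, 37 °C, 16 h. OD600 read, and growth inhibition expressed relative to DMSO carrier-only wells. μM values converted to μg/mL and rounded to the nearest integer.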

Cytochrome P450 2D6, sequence (P10635 whole entry): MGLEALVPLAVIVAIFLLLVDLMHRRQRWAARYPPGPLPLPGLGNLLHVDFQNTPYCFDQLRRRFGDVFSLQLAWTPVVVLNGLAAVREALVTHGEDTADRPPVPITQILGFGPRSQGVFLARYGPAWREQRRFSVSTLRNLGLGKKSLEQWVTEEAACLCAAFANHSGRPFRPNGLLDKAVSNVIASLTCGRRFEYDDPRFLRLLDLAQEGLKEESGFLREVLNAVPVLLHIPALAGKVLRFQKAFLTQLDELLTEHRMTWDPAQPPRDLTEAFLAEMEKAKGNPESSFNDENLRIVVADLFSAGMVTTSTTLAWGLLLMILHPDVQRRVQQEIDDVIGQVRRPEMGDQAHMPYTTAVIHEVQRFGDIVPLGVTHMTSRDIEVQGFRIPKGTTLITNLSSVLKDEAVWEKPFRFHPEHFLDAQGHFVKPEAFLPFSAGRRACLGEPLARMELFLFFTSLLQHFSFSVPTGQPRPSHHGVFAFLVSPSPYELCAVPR
Cytochrome P450 3A4, sequence (P08684 whole entry): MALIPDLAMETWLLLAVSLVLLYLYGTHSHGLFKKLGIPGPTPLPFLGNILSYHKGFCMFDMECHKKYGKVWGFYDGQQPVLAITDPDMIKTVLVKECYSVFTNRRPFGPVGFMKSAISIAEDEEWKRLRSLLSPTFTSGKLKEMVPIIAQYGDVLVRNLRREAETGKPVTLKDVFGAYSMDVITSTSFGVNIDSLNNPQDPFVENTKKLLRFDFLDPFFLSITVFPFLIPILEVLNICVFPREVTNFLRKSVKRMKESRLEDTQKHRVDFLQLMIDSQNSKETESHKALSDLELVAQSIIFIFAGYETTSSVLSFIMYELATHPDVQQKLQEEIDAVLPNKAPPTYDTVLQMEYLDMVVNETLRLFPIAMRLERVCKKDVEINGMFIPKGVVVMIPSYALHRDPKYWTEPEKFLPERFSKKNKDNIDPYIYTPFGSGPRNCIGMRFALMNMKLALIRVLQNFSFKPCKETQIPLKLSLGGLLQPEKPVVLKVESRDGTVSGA
Cytochrome P450 2C19, sequence (P33261 whole entry): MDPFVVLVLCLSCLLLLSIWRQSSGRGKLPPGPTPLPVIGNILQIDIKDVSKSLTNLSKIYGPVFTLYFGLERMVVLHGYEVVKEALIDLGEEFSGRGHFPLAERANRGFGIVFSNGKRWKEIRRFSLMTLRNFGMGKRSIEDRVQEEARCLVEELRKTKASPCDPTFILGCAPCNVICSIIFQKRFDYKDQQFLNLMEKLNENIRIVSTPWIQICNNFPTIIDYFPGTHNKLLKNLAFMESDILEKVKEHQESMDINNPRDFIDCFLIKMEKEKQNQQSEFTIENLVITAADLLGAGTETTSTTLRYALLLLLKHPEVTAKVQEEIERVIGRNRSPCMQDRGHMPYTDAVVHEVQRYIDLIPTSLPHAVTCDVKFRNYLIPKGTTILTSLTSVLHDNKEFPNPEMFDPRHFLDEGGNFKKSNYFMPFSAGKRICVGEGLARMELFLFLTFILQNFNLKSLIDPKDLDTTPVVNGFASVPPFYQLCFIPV
Cytochrome P450 2C9, sequence (P11712 whole entry): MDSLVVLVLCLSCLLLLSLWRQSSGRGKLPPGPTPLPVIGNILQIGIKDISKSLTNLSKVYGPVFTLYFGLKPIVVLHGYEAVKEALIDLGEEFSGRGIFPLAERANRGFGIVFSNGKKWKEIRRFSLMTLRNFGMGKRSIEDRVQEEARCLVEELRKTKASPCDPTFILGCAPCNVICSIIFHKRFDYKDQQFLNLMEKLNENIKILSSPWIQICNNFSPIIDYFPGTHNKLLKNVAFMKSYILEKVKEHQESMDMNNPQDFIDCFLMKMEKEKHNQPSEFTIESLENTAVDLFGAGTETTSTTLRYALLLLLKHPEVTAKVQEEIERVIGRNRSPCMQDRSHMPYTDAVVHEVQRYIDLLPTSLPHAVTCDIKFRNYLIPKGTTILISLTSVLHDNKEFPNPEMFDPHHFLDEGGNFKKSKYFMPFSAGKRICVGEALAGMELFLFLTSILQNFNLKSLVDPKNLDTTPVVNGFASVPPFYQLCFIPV

Molecule `CC(=O)NC[C@H]1CN(c2ccc(C3=CCOCC3)c(F)c2)C(=O)O1` displayed a minimal inhibitory concentration (MIC) in data set [1] of 1 µg/mL (≈ 2.99 µM). Moreover, the half-inhibitory concentration (IC50) in [2] was found to be 0.95 µg/mL (≈ 2.84 µM).

`CC(=O)NC[C@H]1CN(c2ccc(N3CCN(C(=O)CO)CC3)c(F)c2)C(=O)O1` [EPEREZOLID] yielded a minimal inhibitory concentration (MIC) in [1] of 2 µg/mL (≈ 5.07 µM). Moreover, the IC50 in data set [2] was 4.2 µg/mL (≈ 10.6 µM).

With `CC(=O)NC[C@H]1CN(c2ccc(N3CCO[C@@]4(CCCOC4)C3)c(F)c2)C(=O)O1`, the figures for the minimal inhibitory concentration (MIC) in [3] and in [4] were 5 µg/mL (≈ 12.3 µM) and 6 µg/mL (≈ 14.7 µM), respectively. In data set [5], the solubility is over 52.15 µg/mL. Moreover, the Stability in [6] was determined as 94%. Moreover, in [7], the EC50 is over 30 µM. Further, the INH in data set [8], in [9], in [10], in [11] and in [12] was over 100 µM each time. The molecule also had a t1/2 in data set [13] of 170 min.

Turning to `CC(=O)NC[C@H]1CN(c2ccc(N3CCOC4(CCCN(C(C)=O)C4)C3)c(F)c2)C(=O)O1` (some centres undefined), the inhibition at 6 µg/mL in data set [14] and in data set [15] was 18% each time.

`CC(=O)NC[C@H]1CN(c2ccc(N3CCOC(C)(CCN(C)C)C3)c(F)c2)C(=O)O1` (some centres undefined) had a minimum inhibitory concentration (MIC) in [4] of over 32 µg/mL.

`CC(=O)NC[C@H]1CN(c2ccc(N3CCOC4(CCN(C)C4)C3)c(F)c2)C(=O)O1` (some centres undefined) showed a minimum inhibitory concentration (MIC) in data set [4] of over 32 µg/mL.

Turning to `CC(=O)NC[C@H]1CN(c2ccc(-n3cncn3)c(F)c2)C(=O)O1`, in data set [1], the MIC is 4 µg/mL (≈ 12.5 µM). Besides, the concentration for half-maximal inhibition (IC50) in data set [2] was 1.7 µg/mL (≈ 5.32 µM).

In turn, `CC(=O)NC[C@H]1CN(c2ccc(N3CCOC4(CCCNC4)C3)c(F)c2)C(=O)O1` (some centres undefined) came in with a minimal inhibitory concentration (MIC) in data set [4] of over 32 µg/mL.

`C=CCC1(C)CN(c2ccc(N3C[C@H](CNC(C)=O)OC3=O)cc2F)CCO1` (some centres undefined): the MIC in data set [3] turned out to be 16 µg/mL (≈ 40.9 µM).

Consider `CC(=O)NC[C@H]1CN(c2ccc(N3CCOC4(CCCOC4)C3)c(F)c2)C(=O)O1` (some centres undefined), for which it took 7 µg/mL (≈ 17.2 µM) to inhibit growth in data set [4] (MIC).

For `CC(=O)NC[C@H]1CN(c2ccc(N3CCOCC3)c(F)c2)C(=O)O1` [LINEZOLID], the concentration for half-maximal inhibition (IC50) in [2] stood at 12.8 µg/mL (≈ 37.9 µM). Further, in data set [3], inhibition of growth (MIC) required 1 µg/mL (≈ 2.96 µM). Besides, the Stability in [6] was found to be 98%. In addition, in data set [7], the EC50 is over 30 µM. The INH in data set [8], in data set [9], in [10], in data set [11] and in data set [12] was over 100 µM throughout. The t1/2 in [13] is reported as over 216.8 min.

The molecule `CC(=O)NC[C@H]1CN(c2ccc(N3CCO[C@]4(CCCOC4)C3)c(F)c2)C(=O)O1` registered an MIC in data set [4] of 9 µg/mL (≈ 22.1 µM). The solubility in [5] was over 48.49 µg/mL. The Stability in data set [6] came to 89%. In addition, the EC50 in data set [7] was over 30 µM. Also, the INH in [8], in data set [9], in [10], in data set [11] and in data set [12] was over 100 µM each time. Moreover, the t1/2 in [13] is 128.3 min.

Take `CC(=O)NC[C@H]1CN(c2ccc(N3CCOC4(CCNC4)C3)c(F)c2)C(=O)O1` (some centres undefined): the MIC in [4] was over 32 µg/mL.

In [4], `CC(=O)NC[C@H]1CN(c2ccc(N3CCOC(C)(CCCOC(C)=O)C3)c(F)c2)C(=O)O1` (some centres undefined) displayed a minimal inhibitory concentration (MIC) of over 32 µg/mL.

Regarding `CC(=O)NC[C@H]1CN(c2ccc(N3CCOC(C)(C)C3)c(F)c2)C(=O)O1`, in [3], the MIC was determined as 8 µg/mL (≈ 21.9 µM).

`CC(=O)NC[C@H]1CN(c2ccc(N3CCOC4(CCOC4)C3)c(F)c2)C(=O)O1` (some centres undefined): in [15], testing at 6 µg/mL gave an inhibition of 65%.

Molecule `C=CCC1(COCc2ccccc2)CN(c2ccc(N3C[C@H](CNC(C)=O)OC3=O)cc2F)CCO1` (some centres undefined) came in with a minimal inhibitory concentration (MIC) in [4] of over 32 µg/mL.

In [3], `CC(=O)NC[C@H]1CN(c2ccc(N3CCOC(C)(CCCO)C3)c(F)c2)C(=O)O1` (some centres undefined) displayed a minimal inhibitory concentration (MIC) of over 32 µg/mL.

As to `CCCC1(C)CN(c2ccc(N3C[C@H](CNC(C)=O)OC3=O)cc2F)CCO1` (some centres undefined), the minimum inhibitory concentration (MIC) in data set [3] came to 16 µg/mL (≈ 40.7 µM).

The molecule `CCCC1(CO)CN(c2ccc(N3C[C@H](CNC(C)=O)OC3=O)cc2F)CCO1` (some centres undefined) returned an inhibition at 6 µg/mL in data set [15] of 48%.

Molecule `C/N=c1\ccc(-c2ccc(N3C[C@H](CNC(C)=O)OC3=O)cc2F)ccc1O` had an MIC in data set [1] of 2 µg/mL (≈ 5.19 µM). The 50% inhibitory concentration (IC50) in data set [2] was 0.83 µg/mL (≈ 2.15 µM).

The values are drawn from ChEMBL document CHEMBL4346763, “Incorporation of a chiral gem-disubstituted nitrogen heterocycle yields an oxazolidinone antibiotic with reduced mitochondrial toxicity” (Bioorg Med Chem Lett, 2019).
